# HNF4A DNA FP: change in binding of human HNF4 alpha to DNA | P41235 | AID 1224865 | HNF4a-FITC DNA binding, fluorescence polarization, 1 h | actives 0.3% (n = 360,000) | activity change, % at 10 µM; in the data active = activity change above about 30%, passing the limit was not always enough
# ASAP1 inh: blocks human ASAP1-stimulated Arf1 GTP hydrolysis | GDP FP detection | inhibition, % at 16.5 µM | AID 624377 | Q9ULH1 | actives 0.19% (n = 360,000); in the data active = inhibition above about 25%;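 also: 0% = vehicle with enzyme and substrate and 100% = no enzyme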
# CSN deneddyl inh: inhibitors of human CSN-mediated cullin deneddylation | Purified CSN, SCF-Nedd8-OG deneddylation, fluorescence polarization | actives 0.38% (n = 360,000) | AID 651999 | inhibition, % at 12.5 µM;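 active = pattern-corrected inhibition above about 35%, with an unprinted fluorescence ratio check between 0.5 and 1.5, limit read from the data, passing the limit was not always enough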;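 also: 0% = enzyme with substrate and 100% = substrate without enzyme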
# Target sequence (Q92905 whole entry, looked up, one chain of several): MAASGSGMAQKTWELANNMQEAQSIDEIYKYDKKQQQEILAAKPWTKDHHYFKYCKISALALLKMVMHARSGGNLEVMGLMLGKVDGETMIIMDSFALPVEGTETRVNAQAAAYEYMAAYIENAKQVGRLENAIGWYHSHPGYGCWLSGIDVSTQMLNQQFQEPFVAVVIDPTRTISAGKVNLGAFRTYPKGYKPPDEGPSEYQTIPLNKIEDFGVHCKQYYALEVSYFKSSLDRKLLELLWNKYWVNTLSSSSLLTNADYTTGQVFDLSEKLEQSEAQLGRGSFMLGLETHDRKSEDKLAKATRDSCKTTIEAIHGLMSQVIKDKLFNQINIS
#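 assay system = purified human Csn5 enzyme expressed in HEK293T cells | amount = 0.24 nM enzyme | buffer or medium = Tris/NaCl/DTT buffer, pH 7.5 | reagent = 10 nM SCFSkp2-Nedd8OG | compound = one concentration, 12.5 µM, 0.25% DMSO | times = 90 min reaction at room temperature | signal = FP | read-out basis = % inhibition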
# ARFGAP1 inh: inhibits rat ARF GTPase activating protein 1; Arfgap1-stimulated ARF1 GTP hydrolysis, GDP FP detection; inhibition, % at 16.5 µM; AID 651572; actives 0.26% (n = 360,000); Q62848;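 active = inhibition above a per-plate limit, mean inhibition of low control wells plus 3 SD, cut at about 25% in these data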;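 also: 0% = DMSO wells with enzyme and 100% = wells lacking Arfgap1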
#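 material = rat Arfgap1 catalytic domain, aa 1-136 | also added = human ARF1(Δ1-17)-GTP substrate | compound dosing = one concentration, 16.5 µM, DMSO 1.26% | times = GTP hydrolysis reaction 2 h at 25 °C | measured by = FP, GDP Alexa 633 tracer displaced from anti-GDP antibody, 620/688 nm | evaluation = percent inhibition of Arfgap1-stimulated GTP hydrolysis | replication = single well per compound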
# Active calls of the source: *; . = not tested or not shown; ! = not active in a repeat. Hits are enriched below; roughly 0.95% of the tested compounds scored in any of these assays.
SMILES,HNF4A DNA FP,ASAP1 inh,CSN deneddyl inh,ARFGAP1 inh
COc1ccccc1Cc1c(C2CCCCC2)nc2ccc(Cl)cn12,17,-2,60*,-2
COC(=O)C1=C(C)N(C)C(=NCc2cccc(C(F)(F)F)c2)NC1c1ccc(F)cc1 (stereo not drawn),.,-11,.,-2
Brc1cccc(-c2nc3ccc(Br)cn3c2Cc2ccsc2)c1,0,0,-1,1
CCOc1cc(C#N)c(NC(=O)Cn2nnc3ccccc32)cc1OCC,34*,-8,-3,-2
COCCCn1c(=O)/c(=C\c2ccccc2OC(C)C)s/c1=C(/C#N)C(=O)Nc1ccc(C(=O)O)cc1,26,-2,44,-5
COc1ccc(CCC(=O)Nc2c(C)n(C)n(-c3ccccc3)c2=O)cc1,2,-23,1,-5
CCC(NC(=O)CCc1c(C)c2cc3c(C)c(C)oc3cc2oc1=O)C(=O)N[C@@H](Cc1ccccc1)C(=O)O (stereo partly drawn),0,6,2,8
Cc1[nH]c2ccccc2c1/C=N/NC(=O)c1cccc([N+](=O)[O-])c1,3,-4,-4,13
Fc1ccc(C2CC(c3ccco3)=NN2c2ccccc2)cc1 (stereo not drawn),-1,8,2,0
COC(=O)N1C[C@H](O)[C@H](O)C[C@@H]1c1ccccc1Br,.,5,.,10
S=c1[nH]nc(-c2cc(-c3ccccc3)n[nH]2)n1/N=C/c1ccc(Cl)c(Cl)c1,9,-6,72*,-3
CCCCc1ccc(-c2csc(/C(C#N)=C\c3ccc(C)o3)n2)cc1,45*,1,38*,3
COc1ccc(Cl)cc1NC(=S)N1CCN(C(=O)c2ccco2)CC1,-2,-3,0,39*
O=C(CSC1CCc2ccccc21)NNC(=O)Nc1ccc(Cl)cc1 (stereo not drawn),.,6,.,-1
CCCC(C(=O)O)N1C(=O)/C(=C/c2cccn2C)SC1=S (stereo not drawn),115,12,89*,-6
Nc1c(C(=O)Nc2ccc(S(=O)(=O)N3CCCC3)cc2)sc2nc3ccc(OC(F)(F)F)cc3cc12,43*,.,15,.
COC(=O)c1cc2c(c3c4cc(OC)ccc4n(S(=O)(=O)c4ccc(OC)cc4)c13)C(=O)N(Cc1ccccc1OC)C2,.,6,.,-2
Cc1nnc(NC(=O)c2sc3nc(-c4cccs4)cc(C(F)(F)F)c3c2N)s1,68,-5,106*,-13
Nc1nc(=S)ss1,3,-3,3,3
COc1ccc(/C=N/n2cnc3c([nH]c4ccc(F)cc43)c2=O)cc1CN1CCCC1,7,-5,85*,4
O=c1[nH]c2cc3c(cc2cc1C(c1nnnn1C1CCCCC1)N1CCSCC1)OCCO3 (stereo not drawn),4,7,37*,-2
Cc1cccc(NC(=O)CNC(=O)[C@@H](Cc2ccccc2)NC(=O)[C@H]2O[C@@H](n3ccc(=O)[nH]c3=O)[C@H](O)[C@@H]2O)c1C,.,2,.,-6
CN(c1cccnc1)c1ccc(NC(=O)Cc2c[nH]c3ccccc23)cc1-c1cccnc1F,.,2,.,-11
CC(C)CN(C(=O)COC(=O)CNC(=O)c1sc2ccccc2c1Cl)C1CCS(=O)(=O)C1 (stereo not drawn),2,-2,5,-5
O=C(c1ccccc1)c1ccc[nH]1,2,0,2,1
SMILES,HNF4A DNA FP,ASAP1 inh,CSN deneddyl inh,ARFGAP1 inh
Cc1ccc(O)c(NS(=O)(=O)c2cccc3nsnc23)c1,79*,-1,-4,4
CN1CCC(N2CCN(C3CN(C4CCCC4)S(=O)(=O)C3)CC2)CC1 (stereo not drawn),3,8,144*,3
ON=C1c2cc(OCCN3CCCCC3)ccc2-c2ccc(OCCN3CCCCC3)cc21,11,.,2,.
CC(NC(=O)C1CCN(C(=O)c2cccs2)CC1)c1ccc(S(N)(=O)=O)cc1 (stereo not drawn),31,-1,101*,7
Cn1nnnc1SCSc1nnnn1C,-1,-4,-1,-1
C#CCOCCOCCOCCNc1nc(N2CCN(C(=O)[C@H](CCCCN)n3cc(CN)nn3)CC2)nc(N2CCN(C(=O)[C@H](CCCCN)n3cc(CN)nn3)CC2)n1,59*,0,39*,-3
CN1C(=O)[C@@]2(O[C@H]3C=CC=CN3C3=C2C(=O)CCC3)c2cccc(Br)c21,.,-9,.,-13
CCn1c(C)cc(/C=C2/SC(=S)N(CC(=O)O)C2=O)c1C,44*,13,28,1
Cc1ccc(/C=N/NC(=O)CSc2nc3nc(C)cc(C)n3n2)cc1,0,-9,4,19
Cc1cccn2c(=O)c3cc(C(N)=S)c(=N)n(CCCN4CCOCC4)c3nc12,9,-2,37*,4

# Bioassay records from PubChem BioAssay.
